Reference: ChEMBL document CHEMBL1151695, “Design, synthesis and preliminary pharmacological evaluation of new analogues of DM232 (unifiram) and DM235 (sunifiram) as cognition modulators” (Bioorg Med Chem, 2008)

Tests used:
Mus musculus [1] = organism: Mus musculus; test: Effect on passive avoidance in mouse treated 20 mins before training session; type: functional; conditions: read-out: MED
Summary of the method: (§1)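 Same step-through passive avoidance without scopolamine. Punishment is a 40 cm fall into 10 °C water on entering the dark room. Mice not entering within 60 s at training were excluded. Compound given ip at 1:10 dilution steps, 20 min before training, in saline or saline/DMSO 4:1. Controls received an extra saline injection right after training. Latency to enter the dark room recorded at training and at next-day retention.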

Mus musculus [2] = test: Effect on passive avoidance in mouse assessed as latency time to enter dark room in training session at 0.01 mg/kg, ip treated 20 mins before training session; type: functional; conditions: route intraperitoneal; summary of the method: as §1
Mus musculus [3] = organism: Mus musculus; test: Toxicity in mouse assessed as motor coordination after 45 mins by rotarod test; type: organism-based; conditions: in vivo, 0.75 h
Summary of the method: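 Rota-rod: rod 30 cm long, 15 cm above the base, split into five sections, rotating at 16 rpm. Falls counted over 30 s. Mice with fewer than 3 or more than 6 falls in the pretest were rejected. Performance measured at pretest and 15, 30 and 45 min after test start. Compared with saline-treated mice.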

Mus musculus [4] = test: Antiamnesic activity in scopolamine-induced mouse assessed as latency time to enter dark room in training session at 0.001 mg/kg, ip treated 20 mins before training session by passive avoidance test; type: functional; conditions: route intraperitoneal
Summary of the method: (§2)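 Step-through passive avoidance in mice: lit and dark compartments joined by a guillotine door. Entering the dark side drops the mouse 40 cm into 10 °C water, a non-painful punishment. Mice not entering within 60 s at training were excluded. Compound given ip at 1:10 dilution steps […], 20 min before training. Vehicle was saline or saline/DMSO 4:1. Scopolamine 1.5 mg/kg ip immediately after punishment. Retention tested next day. MED is the lowest dose reversing amnesia.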

Mus musculus [5] = organism: Mus musculus; test: Toxicity in mouse assessed as spontaneous motility and inspection activity after 5 mins by hole board test; type: organism-based; conditions: in vivo
Summary of the method: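 Hole-board: 40 cm square plane with 16 holes of 3 cm, arranged 4×4. Each mouse placed centrally and free to move for […]. Photocells counted locomotion (spontaneous motility) and hole exploration, both as counts in 5 min. Compared with saline-treated mice.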

Mus musculus [6] = test: Antiamnesic activity in ip dosed mouse assessed as reversal of scopolamine-induced memory loss treated 20 mins before training session by passive avoidance test; type: functional; conditions: read-out: MED; summary of the method: as §2
Mus musculus [7] = test: Effect on passive avoidance in mouse assessed as latency time to enter dark room in retention session at 0.01 mg/kg, ip treated 20 mins before training session; type: functional; conditions: route intraperitoneal; summary of the method: as §1
Mus musculus [8] = test: Antiamnesic activity in scopolamine-induced mouse assessed as latency time to enter dark room in retention session at 0.001 mg/kg, ip treated 20 mins before training session by passive avoidance test; type: functional; conditions: route intraperitoneal; summary of the method: as §2
Mus musculus [9] = test: Antiamnesic activity in scopolamine-induced mouse assessed as latency time to enter dark room in retention session at 30 mg/kg, ip treated 20 mins before training session by passive avoidance test; type: functional; conditions: route intraperitoneal
Summary of the method: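 Mouse step-through passive avoidance in a two-compartment box (lit and dark, guillotine door); entry into the dark side is punished by a fall from 40 cm into a 10 °C water bath. Drug given ip 20 min before training. Scopolamine 1.5 mg/kg given immediately after training. Retention tested the next day, read as latency to enter the dark room. Mice not entering within 60 s at training were excluded.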

Mus musculus [10] = test: Antiamnesic activity in scopolamine-induced mouse assessed as latency time to enter dark room in training session at 30 mg/kg, ip treated 20 mins before training session by passive avoidance test; type: functional; conditions: route intraperitoneal

SMILES | minimal effective dose (Mus musculus [1]) | Activity (Mus musculus [2]) | Activity (Mus musculus [3]) | Activity (Mus musculus [4]) | Activity (Mus musculus [5]) | minimal effective dose (Mus musculus [6]) | Activity (Mus musculus [7]) | Activity (Mus musculus [8]) | Activity (Mus musculus [9]) | Activity (Mus musculus [10])
CCC(=O)N1CCN(C(=O)c2ccccc2)CC1 [SUNIFIRAM] | 0.01 mg/kg | 18.1 s | Non-toxic | 20.5 s | Non-toxic | 0.001 mg/kg | 126.7 s | 91.5 s |  | 
NC(=O)CN1CCCC1=O [PIRACETAM] |  |  |  |  |  | 30 mg/kg |  |  | 108.8 s | 17.6 s
O=C1CCC2CN(S(=O)(=O)c3ccc(F)cc3)CCN12 (centres undefined) [UNIFIRAM] | 0.01 mg/kg | 15.4 s | Non-toxic | 19.7 s | Non-toxic | 0.001 mg/kg | 131.6 s | 104.4 s |  | 
